Data: ChEMBL document CHEMBL4364274, “Synthesis and biological activity of glycyrrhetinic acid derivatives as antitumor agents” (Eur J Med Chem, 2019)
Each block holds one molecule with its values, some of them ahead of it. Active and inactive are the calls of the source. The rule behind the calls is not given here.

How the values were obtained:
HepG2 [1] = assay: Antiproliferative activity against human HepG2 cells incubated for 72 hrs by MTT assay; type: functional, cell-based; details: HepG2, 72 h
Outline: (§1)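 Cells in exponential growth were plated at 3×10^3 cells/well and grown 24 h at 37 °C in 5% CO2. They were then exposed to a range of drug concentrations for 72 h. MTT (5 mg/mL solution) was added for 4 h, the medium was discarded, and formazan was dissolved in DMSO before reading A490. Drug-free wells served as blanks. % inhibition was calculated as 1 − (sample−blank)/(control−blank), and IC50 was taken as the concentration giving 50% inhibition.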

HepG2 [2] = assay: Ratio of IC50 for GA to IC50 for test compound for human HepG2 cells; type: functional
MDCK = assay: Cytotoxicity against MDCK cells incubated for 72 hrs by MTT assay; type: cell-based; details: Canis lupus familiaris; outline: as §1
MCF7 = assay: Antiproliferative activity against human MCF7 cells incubated for 72 hrs by MTT assay; type: functional, cell-based; details: MCF7, 72 h; outline: as §1
HeLa = assay: Antiproliferative activity against human HeLa cells incubated for 72 hrs by MTT assay; type: functional, cell-based; outline: as §1
A549 [3] = assay: Antiproliferative activity against human A549 cells incubated for 72 hrs by MTT assay; type: functional, cell-based; details: A549, 72 h; outline: as §1
A549 [4] = assay: Induction of morphological changes in human A549 cells assessed as condensation of chromatin at 1 to 5 uM incubated for 72 hrs by DAPI staining by inverted phase-contrast microscopic method; type: functional, cell-based
Outline: (§2)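 Exponentially growing A549 cells were plated at 2.4×10^4 cells/well, grown 24 h at 37 °C in 5% CO2, then exposed to 1, 3 or 5 μM for 72 h beside untreated controls. Cells were washed twice in PBS, fixed in 4% paraformaldehyde for 10 min, and stained with DAPI (10 µg/mL) for 1 min in the dark. Nuclei were examined by inverted microscope at 200×.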

A549 [5] = assay: Induction of apoptosis in human A549 cells assessed as late apoptotic cells at 3 uM incubated for 72 hrs by annexin V-FITC and PI staining based flow cytometric analysis (reference value: 6.5%); type: functional
A549 [6] = assay: Induction of apoptosis in human A549 cells assessed as necrotic cells at 3 uM incubated for 72 hrs by annexin V-FITC and PI staining based flow cytometric analysis (reference value: 0.5%); type: functional
A549 [7] = assay: Induction of cell cycle arrest in human A549 cells assessed as accumulation at G1 phase at 3 uM incubated for 72 hrs by PI staining based flow cytometric analysis (reference value: 49.94%); type: functional
A549 [8] = assay: Induction of cell cycle arrest in human A549 cells assessed as accumulation at G1 phase at 5 uM incubated for 72 hrs by PI staining based flow cytometric analysis (reference value: 49.94%); type: functional
A549 [9] = assay: Induction of cell cycle arrest in human A549 cells assessed as accumulation at G2 phase at 3 uM incubated for 72 hrs by PI staining based flow cytometric analysis (reference value: 18.65%); type: functional
A549 [10] = assay: Induction of cell cycle arrest in human A549 cells assessed as accumulation at S phase at 3 uM incubated for 72 hrs by PI staining based flow cytometric analysis (reference value: 31.41%); type: functional
A549 [11] = assay: Induction of apoptosis in human A549 cells assessed as live cell at 5 uM incubated for 72 hrs by annexin V-FITC and PI staining based flow cytometric analysis (reference value: 90%); type: functional
A549 [12] = assay: Induction of morphological changes in human A549 cells assessed as formation of nuclear fragmentation at 1 to 5 uM incubated for 72 hrs by DAPI staining by inverted phase-contrast microscopic method; type: functional, cell-based; outline: as §2
A549 [13] = assay: Induction of cell cycle arrest in human A549 cells assessed as accumulation at G2 phase at 1 uM incubated for 72 hrs by PI staining based flow cytometric analysis (reference value: 18.65%); type: functional
A549 [14] = assay: Induction of apoptosis in human A549 cells assessed as early apoptotic cells at 3 uM incubated for 72 hrs by annexin V-FITC and PI staining based flow cytometric analysis (reference value: 3.0%); type: functional
A549 [15] = assay: Induction of cell cycle arrest in human A549 cells assessed as accumulation at G1 phase at 1 uM incubated for 72 hrs by PI staining based flow cytometric analysis (reference value: 49.94%); type: functional
A549 [16] = assay: Induction of apoptosis in human A549 cells assessed as necrotic cells at 5 uM incubated for 72 hrs by annexin V-FITC and PI staining based flow cytometric analysis (reference value: 0.5%); type: functional
A549 [17] = assay: Ratio of IC50 for GA to IC50 for test compound for human A549 cells; type: functional
A549 [18] = assay: Induction of apoptosis in human A549 cells assessed as necrotic cells at 1 uM incubated for 72 hrs by annexin V-FITC and PI staining based flow cytometric analysis (reference value: 0.5%); type: functional
A549 [19] = assay: Induction of apoptosis in human A549 cells assessed as early apoptotic cells at 1 uM incubated for 72 hrs by annexin V-FITC and PI staining based flow cytometric analysis (reference value: 3.0%); type: functional
A549 [20] = assay: Induction of apoptosis in human A549 cells assessed as live cell at 1 uM incubated for 72 hrs by annexin V-FITC and PI staining based flow cytometric analysis (reference value: 90%); type: functional
A549 [21] = assay: Induction of apoptosis in human A549 cells assessed as live cell at 3 uM incubated for 72 hrs by annexin V-FITC and PI staining based flow cytometric analysis (reference value: 90%); type: functional
A549 [22] = assay: Induction of apoptosis in human A549 cells assessed as late apoptotic cells at 5 uM incubated for 72 hrs by annexin V-FITC and PI staining based flow cytometric analysis (reference value: 6.5%); type: functional
A549 [23] = assay: Induction of cell cycle arrest in human A549 cells assessed as accumulation at S phase at 5 uM incubated for 72 hrs by PI staining based flow cytometric analysis (reference value: 31.41%); type: functional
A549 [24] = assay: Induction of morphological changes in human A549 cells assessed as appearance of apoptotic body formation at 1 to 5 uM incubated for 72 hrs by DAPI staining by inverted phase-contrast microscopic method; type: functional, cell-based; outline: as §2
A549 [25] = assay: Induction of apoptosis in human A549 cells assessed as late apoptotic cells at 1 uM incubated for 72 hrs by annexin V-FITC and PI staining based flow cytometric analysis (reference value: 6.5%); type: functional
A549 [26] = assay: Induction of apoptosis in human A549 cells assessed as early apoptotic cells at 5 uM incubated for 72 hrs by annexin V-FITC and PI staining based flow cytometric analysis (reference value: 3.0%); type: functional
A549 [27] = assay: Induction of cell cycle arrest in human A549 cells assessed as accumulation at S phase at 1 uM incubated for 72 hrs by PI staining based flow cytometric analysis (reference value: 31.41%); type: functional
A549 [28] = assay: Induction of cell cycle arrest in human A549 cells assessed as accumulation at G2 phase at 5 uM incubated for 72 hrs by PI staining based flow cytometric analysis (reference value: 18.65%); type: functional

IC50 (HepG2 [1]): 2.14 µM
IC50 (MCF7): 7.62 µM
IC50 (HeLa): 2.21 µM
IC50 (A549 [3]): 3.26 µM
SMILES: CC1(C)[C@@H](NC(=O)[C@@H]2CCCN2)CC[C@]2(C)[C@H]3C(=O)C=C4[C@@H]5C[C@@](C)(C(=O)OCc6ccccc6)CC[C@]5(C)CC[C@@]4(C)[C@]3(C)CC[C@@H]12
Ratio IC50 (HepG2 [2]): 16
IC50 (MDCK): 2.53 µM

IC50 (HepG2 [1]): 2.44 µM
IC50 (MCF7): 2.14 µM
IC50 (HeLa): 2.39 µM
IC50 (A549 [3]): 2.11 µM
SMILES: C[C@H](N)C(=O)N[C@H]1CC[C@]2(C)[C@H]3C(=O)C=C4[C@@H]5C[C@@](C)(C(=O)OCc6ccccc6)CC[C@]5(C)CC[C@@]4(C)[C@]3(C)CC[C@H]2C1(C)C
Activity (A549 [4]): Active
Activity (A549 [5]): 7.5%
Activity (A549 [6]): 0.3%
Activity (A549 [7]): 56.45%
Activity (A549 [8]): 46.79%
Activity (A549 [9]): 9.96%
Activity (A549 [10]): 33.59%
Activity (A549 [11]): 54%
Activity (A549 [12]): Active
Activity (A549 [13]): 15.86%
Activity (A549 [14]): 26.5%
Activity (A549 [15]): 53.09%
Activity (A549 [16]): 0%
Ratio IC50 (A549 [17]): 18
Activity (A549 [18]): 0.4%
Activity (A549 [19]): 5.9%
Activity (A549 [20]): 85%
Activity (A549 [21]): 65.7%
IC50 (MDCK): 4.65 µM
Activity (A549 [22]): 1.1%
Activity (A549 [23]): 53.21%
Activity (A549 [24]): Active
Activity (A549 [25]): 8.6%
Activity (A549 [26]): 44.8%
Activity (A549 [27]): 31.05%
Activity (A549 [28]): 0%

IC50 (HepG2 [1]): > 40 µM
IC50 (MCF7): > 40 µM
IC50 (HeLa): > 40 µM
IC50 (A549 [3]): > 40 µM
SMILES: CC(C)(C)OC(=O)N[C@@H](Cc1ccccc1)C(=O)N[C@H]1CC[C@]2(C)[C@H]3C(=O)C=C4[C@@H]5C[C@@](C)(C(=O)OCc6ccccc6)CC[C@]5(C)CC[C@@]4(C)[C@]3(C)CC[C@H]2C1(C)C
IC50 (MDCK): > 40 µM

IC50 (HepG2 [1]): 5.05 µM
IC50 (MCF7): 3.28 µM
IC50 (HeLa): 2.24 µM
IC50 (A549 [3]): 3.01 µM
SMILES: CC1(C)[C@@H](NC(=O)[C@@H](N)Cc2ccccc2)CC[C@]2(C)[C@H]3C(=O)C=C4[C@@H]5C[C@@](C)(C(=O)OCc6ccccc6)CC[C@]5(C)CC[C@@]4(C)[C@]3(C)CC[C@@H]12
IC50 (MDCK): 5.02 µM

IC50 (HepG2 [1]): > 40 µM
IC50 (MCF7): > 40 µM
IC50 (HeLa): > 40 µM
IC50 (A549 [3]): > 40 µM
SMILES: CC(C)(C)OC(=O)NCC(=O)N[C@H]1CC[C@]2(C)[C@H]3C(=O)C=C4[C@@H]5C[C@@](C)(C(=O)OCc6ccccc6)CC[C@]5(C)CC[C@@]4(C)[C@]3(C)CC[C@H]2C1(C)C
IC50 (MDCK): > 40 µM

IC50 (HepG2 [1]): 6.21 µM
IC50 (MCF7): 6.1 µM
IC50 (HeLa): 2.3 µM
IC50 (A549 [3]): 3.28 µM
SMILES: CC(C)C[C@H](N)C(=O)N[C@H]1CC[C@]2(C)[C@H]3C(=O)C=C4[C@@H]5C[C@@](C)(C(=O)OCc6ccccc6)CC[C@]5(C)CC[C@@]4(C)[C@]3(C)CC[C@H]2C1(C)C
IC50 (MDCK): 4.65 µM

IC50 (HepG2 [1]): 4.09 µM
IC50 (MCF7): 7 µM
IC50 (HeLa): 3.1 µM
IC50 (A549 [3]): 6.97 µM
SMILES: CSCC[C@H](N)C(=O)N[C@H]1CC[C@]2(C)[C@H]3C(=O)C=C4[C@@H]5C[C@@](C)(C(=O)OCc6ccccc6)CC[C@]5(C)CC[C@@]4(C)[C@]3(C)CC[C@H]2C1(C)C
IC50 (MDCK): 6.25 µM

IC50 (HepG2 [1]): > 40 µM
IC50 (MCF7): > 40 µM
IC50 (HeLa): > 40 µM
IC50 (A549 [3]): > 40 µM
SMILES: C[C@H](NC(=O)OC(C)(C)C)C(=O)N[C@H]1CC[C@]2(C)[C@H]3C(=O)C=C4[C@@H]5C[C@@](C)(C(=O)OCc6ccccc6)CC[C@]5(C)CC[C@@]4(C)[C@]3(C)CC[C@H]2C1(C)C
IC50 (MDCK): > 40 µM

IC50 (HepG2 [1]): > 40 µM
IC50 (MCF7): 14.4 µM
IC50 (HeLa): 18.8 µM
IC50 (A549 [3]): 17 µM
SMILES: CC1(C)[C@@H](OC(=O)[C@@H](N)Cc2ccccc2)CC[C@]2(C)[C@H]3C(=O)C=C4[C@@H]5C[C@@](C)(C(=O)OCc6ccccc6)CC[C@]5(C)CC[C@@]4(C)[C@]3(C)CC[C@@H]12
IC50 (MDCK): 14.4 µM

IC50 (HepG2 [1]): > 40 µM
IC50 (MCF7): > 40 µM
IC50 (HeLa): > 40 µM
IC50 (A549 [3]): > 40 µM
SMILES: CC[C@H](C)[C@H](NC(=O)OC(C)(C)C)C(=O)N[C@H]1CC[C@]2(C)[C@H]3C(=O)C=C4[C@@H]5C[C@@](C)(C(=O)OCc6ccccc6)CC[C@]5(C)CC[C@@]4(C)[C@]3(C)CC[C@H]2C1(C)C
IC50 (MDCK): > 40 µM

IC50 (HepG2 [1]): > 40 µM
IC50 (MCF7): > 40 µM
IC50 (HeLa): > 40 µM
IC50 (A549 [3]): > 40 µM
SMILES: CSCC[C@H](NC(=O)OC(C)(C)C)C(=O)N[C@H]1CC[C@]2(C)[C@H]3C(=O)C=C4[C@@H]5C[C@@](C)(C(=O)OCc6ccccc6)CC[C@]5(C)CC[C@@]4(C)[C@]3(C)CC[C@H]2C1(C)C
IC50 (MDCK): > 40 µM

IC50 (HepG2 [1]): 9.96 µM
IC50 (MCF7): 8.07 µM
IC50 (HeLa): 10.6 µM
IC50 (A549 [3]): 7.53 µM
SMILES: CSCC[C@H](N)C(=O)O[C@H]1CC[C@]2(C)[C@H]3C(=O)C=C4[C@@H]5C[C@@](C)(C(=O)OCc6ccccc6)CC[C@]5(C)CC[C@@]4(C)[C@]3(C)CC[C@H]2C1(C)C
IC50 (MDCK): 39.2 µM
